# MEKK2wt PB1 HTS: modulators of MEK5 binding to wildtype MEKK2, primary screen, biochemical, multiplex bead flow cytometry, Alexa488-MEK5; actives 1.1% (n = 290,000); binding response (% of control), % at 10 µM; Alexa488-MEK5 binding to MEKK2 WT; actives lie on both sides; Mitogen-activated protein kinase kinase kinase 2 (Homo sapiens), Q9Y2U5; in the data active = binding response below about 67% or above about 130%
# ABCB1 block: ABCB1 efflux pump inhibitors, primary screen, cell-based, multiplex, flow cytometry, ABCG2 counter-screen | CCRF-Adr cells, JC-1 efflux | actives 0.067% (n = 190,000) | ATP-dependent translocase ABCB1 (Homo sapiens), P08183 | inhibition, % at 6.6 µM | AID 1326, 2008; in the data active = inhibition above about 40%;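 note: 0% = vehicle and 100% = reference inhibitor; higher value means more JC-1 retained so stronger ABCB1 efflux block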
# MEKK2mut PB1 HTS: MEK5 binding signal on mutant MEKK2 PB1, primary screen, biochemical, multiplex bead flow cytometry, Alexa488-MEK5. Alexa488-MEK5 binding to MEKK2 mutant. percent response, % at 10 µM. actives 0.35% (n = 290,000); in the data active = percent response above about 24%, passing the limit was not always enough
# MEKK3 PB1 HTS: modulators of MEKK3-MEK5 PB1 binding, primary screen, biochemical, wildtype MEKK3, multiplex bead flow cytometry, Alexa488-MEK5 | bead-based flow cytometry, Alexa488-MEK5 binding to MEKK3; actives lie on both sides; 0 = blocked by unlabeled MEK5, 100 = vehicle | binding response (% of control), % at 10 µM | actives 1.4% (n = 290,000) | AID 1529, 2009;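 active = binding response more than 3 SD above or below the average of its plate-row segment, actives on both sides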;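 note: Alexa488 bead fluorescence after subtracting the streptavidin-only scavenger bead signal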
# ABCG2 block: ABCG2 efflux pump inhibitors, primary screen, multiplex with ABCB1, IgMXP3 cells, flow cytometry; Broad substrate specificity ATP-binding cassette transporter ABCG2 (Homo sapiens), Q9UNQ0; JC-1 efflux; inhibition, % at 6.6 µM; actives 0.1% (n = 190,000);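 active = inhibition above 80%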;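 note: 0% = DMSO and 100% = nicardipine control wells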
# Target sequence (Q9UNQ0 whole entry, looked up): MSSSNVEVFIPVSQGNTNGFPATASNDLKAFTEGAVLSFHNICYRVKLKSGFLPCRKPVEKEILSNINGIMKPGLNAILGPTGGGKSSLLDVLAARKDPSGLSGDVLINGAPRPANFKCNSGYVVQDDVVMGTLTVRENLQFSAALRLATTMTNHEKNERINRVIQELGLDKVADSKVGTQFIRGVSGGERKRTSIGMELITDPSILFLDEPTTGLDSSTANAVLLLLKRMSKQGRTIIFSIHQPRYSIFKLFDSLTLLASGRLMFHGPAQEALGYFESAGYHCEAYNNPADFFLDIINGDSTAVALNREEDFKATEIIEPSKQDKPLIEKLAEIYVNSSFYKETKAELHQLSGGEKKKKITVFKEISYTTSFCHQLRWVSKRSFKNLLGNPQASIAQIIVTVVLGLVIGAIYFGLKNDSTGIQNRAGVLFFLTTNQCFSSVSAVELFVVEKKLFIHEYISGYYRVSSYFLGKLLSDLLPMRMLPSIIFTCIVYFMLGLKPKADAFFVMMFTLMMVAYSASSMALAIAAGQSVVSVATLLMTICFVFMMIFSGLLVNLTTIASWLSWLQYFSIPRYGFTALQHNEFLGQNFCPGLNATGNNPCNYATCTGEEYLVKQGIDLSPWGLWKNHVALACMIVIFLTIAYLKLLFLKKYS
#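 Test system: IgMXP3 (ABCG2) plus far-red-tagged CCRF-Adr (ABCB1) cells / Amount: 3 million cells/mL in well / Reagent: JC-1 transporter substrate / Timing: 10 min compound exposure, 25 °C / Signal: flow cytometry, 530 nm JC-1 signal / Read-out: percent efflux inhibition, scaled nicardipine 100% to DMSO 0% / Benchmarks: nicardipine as high control, DMSO as low control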
# ABCB1 confirm: ABCB1 efflux pump inhibitors, confirmation, cell-based, single point, ABCG2 counter-screen | shares compounds with ABCG2 block | inhibition, % at 6.6 µM | CCRF-Adr cells, JC-1 efflux, flow cytometry | actives 7% (n = 270);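 active = inhibition of pump activity above 50%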;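 note: 0% = DMSO and 100% = nicardipine full pump inhibition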
# ABCG2 confirm: ABCG2 efflux pump inhibitors, confirmation, single point, IgMXP3 cells, ABCB1 counter-screen paired | inhibition, % at 6.6 µM | AID 1453, 2008 | actives 6% (n = 270) | JC-1 efflux, flow cytometry | shares compounds with ABCG2 block;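 active = inhibition above 50%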;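 note: 0% = DMSO wells and 100% = nicardipine pump inhibitor wells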
# IgMXP3 autofluor: compound autofluorescence in ABCG2-expressing IgMXP3 cells, confirmation, artefact control for ABC transporter inhibitor project, cell-based, 488/530 nm, flow cytometry | compound autofluorescence 488/530 nm; active compounds read high | actives 30% (n = 270) | fluorescence at 6.6 µM | shares compounds with ABCG2 block;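 active = fluorescence in ABCG2-expressing cells above the plate's control-well mean plus 3 SD, cut at about 15 in these data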;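 note: median cell fluorescence with compound minus that of DMSO-treated control cells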
# CCRF autofluor: compound autofluorescence in ABCB1-expressing CCRF-Adr cells, confirmation, artefact control for ABC transporter inhibitor project, cell-based, 488/530 nm, flow cytometry; shares compounds with ABCG2 block; compound autofluorescence 488/530 nm; active compounds read high; fluorescence at 6.6 µM; actives 30% (n = 270); AID 1483, 2009;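 active = fluorescence beyond the plate control mean plus 3 SD, with a fluorescence-to-maximum score over 2, cut at about 25 in these data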
# MEKK2wt confirm: modulators of MEK5 binding to wildtype MEKK2, confirmation, biochemical, single concentration, multiplex bead flow cytometry | shares compounds with MEKK3 PB1 HTS | Alexa488-MEK5 binding to MEKK2 WT; actives lie on both sides | binding response (% of control), % at 10 µM | actives 2.4% (n = 5,900) | AID 1892, 2009; in the data active = binding response below about 16% or above about 210%; inactive = in between
# MEKK2mut-MEK5: mutant MEKK2 PB1-MEK5 binding signal retest – biochemical, single concentration, multiplex bead flow cytometry, confirmation. actives 2% (n = 5,900). shares compounds with MEKK3 PB1 HTS. Alexa488-MEK5 binding to MEKK2 mutant. percent response, % at 10 µM. AID 1893, 2009; in the data active = percent response mostly above about 71%, no sharp cut-off; inactive = mostly below about 38%;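 note: higher means compound restores mutant binding toward wildtype level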
# MEKK3-MEK5 inh: MEKK3 wild-type PB1 binding to MEK5, inhibitors, confirmation, biochemical, bead multiplex flow cytometry, single concentration, wildtype; AID 1894, 2009; Alexa488-MEK5 binding to MEKK3; active compounds read low; binding response (% of control), % at 10 µM; shares compounds with MEKK3 PB1 HTS; actives 1.8% (n = 5,900);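 active = binding response below 72% of control, or above a set upper limit, though filed actives all read lower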;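 note: 100% = DMSO only wells and 0% = binding blocked by excess unlabeled MEK5; lower values mean stronger disruption of MEK5 binding to MEKK3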
# The depositor's hits bear a star; / = no result shown; + = active, no number; [ ] = another dose, or the depositor's remark. In the library only some 2.3% were active in any assay of this set; here they are far more common.
SMILES,MEKK2wt PB1 HTS,ABCB1 block,MEKK2mut PB1 HTS,MEKK3 PB1 HTS,ABCG2 block,ABCB1 confirm,ABCG2 confirm,IgMXP3 autofluor,CCRF autofluor,MEKK2wt confirm,MEKK2mut-MEK5,MEKK3-MEK5 inh
CCOC(=O)CNC(=O)Cn1cnc2c(cnn2-c2ccc(C)cc2)c1=O,110,/,13,105,/,/,/,/,/,/,/,/
O=C(Cn1ccc2cc(S(=O)(=O)N3CCCC3)ccc21)NCCc1ccccc1,94,/,-3,91,/,/,/,/,/,/,/,/
CN(C)c1ncc(C2=C(Cl)C(=O)C(N3CCCC3)=C(Cl)C2=O)s1,89,0,-6,87,-1,/,/,/,/,/,/,/
N#C/C(=C\c1cn(CCOc2ccccc2)c2ccccc12)C(=O)NCc1ccco1,93,2,-1,100,18,/,/,/,/,/,/,/
CCCNC(=O)Cn1c(=O)/c(=C\c2ccc(-c3ccc([N+](=O)[O-])cc3)o2)s/c1=C\C(=O)C(C)(C)C,/,129*,132*,90,159*,-90,-116,524*,441*,79,-25,93
CC1(c2ccc(OC(F)F)cc2)NC(=O)N(CC(=O)Nc2ccc(Cl)cc2F)C1=O (configuration not stated),96,/,-1,101,/,/,/,/,/,/,/,/
N#C/C(=C/c1ccc(N2CCCCC2)o1)C(=O)Nc1ccc2ccccc2c1,210*,134*,206*,148*,+,-144,-90,397*,624*,89,-30,92
CNC(=O)/C(C#N)=C/c1c(N2CCCCCC2)nc2c(C)cccn2c1=O,105,/,7,106,/,/,/,/,/,/,/,/
CCN1/C(=C/c2ccc3cc(C)ccc3[n+]2CC)Sc2cc(C)ccc21,11*[inhibitor],10,-4,51*[inhibitor],+,114*,8,118*,187*,31,-37,74
COc1ccc(N2CCN(C(=O)CNC(=O)Cn3cnc4sc(C)c(C)c4c3=O)CC2)cc1,103,/,-1,102,/,/,/,/,/,/,/,/

# Compound activity as filed in PubChem BioAssay.
